Experimental data: paper PMC3483362 (Journal of inorganic biochemistry, 2012)
Entries after “also recorded” stand apart in the source; their conditions may differ.

Tests used:
[1] = tested on: plasmid (pBR322) DNA; experiment: Electrophoresis mobility shift assay; type: binding; details: 37 °C, 20 h, increasing molar ratios
In short: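 pBR322 plasmid DNA (20 µg/mL) in 5 mM Tris/HCl, 50 mM NaClO₄, pH 7.39 was incubated with test compound at compound/DNA molar ratios of 0.25–4.0, 37 °C, 20 h, in the dark. Free DNA and cisplatin-DNA served as controls. Samples ran on 1% agarose in TAE for 1.5 h at 80 V, with GelRed staining for 30 min.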

[2] = tested on: Jurkat sh-Bak cells (Bax/Bak-deficient Jurkat cells); experiment: Activity against apoptosis-resistant cells; type: cell-based, human; details: cisplatin-resistant
[3] = Solubility; type: physicochemical
[4] = Stability in solution by 31P{1H} and 1H NMR; type: physicochemical; details: RT
[5] = tested on: Calf Thymus DNA; experiment: Interaction with CT DNA by circular dichroism; type: binding; details: drug/DNA ratios 0.1-1.0, 37 °C, 20 h
In short: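 CT DNA (195 µM) in 5 mM Tris/HCl, 50 mM NaClO₄, pH 7.39 received test compound from fresh 5 mM stocks in DMSO-H₂O (1:99). Mixtures were kept 20 h at 37 °C in the dark. CD spectra were recorded at 25 °C over 220–320 nm, blank-corrected, smoothed with a Savitzky-Golay filter, and expressed in molar ellipticity.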

[6] = tested on: human Jurkat-T acute lymphoblastic leukemia cells; experiment: Cytotoxicity by modified MTT-reduction method, 24 h; type: cell-based
[7] = target: human serum albumin (HSA) (Homo sapiens, UniProt P02768); experiment: HSA fluorescence quenching; type: binding; details: excitation 295 nm, HSA 10 µM, phosphate buffer pH 7.39; compared to cisplatin
In short: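 HSA (10 µM) in phosphate buffer pH 7.39 received ten successive additions from an 8 mM DMSO stock of test compound, with a read 240 s after each. Tryptophan excitation was at 295 nm and emission was recorded at 300–450 nm at room temperature. Data were fitted to the Stern-Volmer equation F₀/F = 1 + K_SV[Q].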

[8] = tested on: DU-145 human prostate cancer cells; experiment: Cytotoxicity by modified MTT-reduction method, 24 h; type: cell-based; details: DU-145 cells
In short: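 DU-145 cells were grown in RPMI 1640 with 5% FCS, L-glutamine and penicillin/streptomycin, seeded at 1 ×10⁵ cells/mL and allowed to attach. […] After 24 h, proliferation was read by a modified MTT-reduction method and IC₅₀ derived.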

[9] = tested on: DU-145 human prostate cancer cells; experiment: Cell death pathway; type: cell-based; details: 24 h
In short: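 DU-145 cells in RPMI 1640 with 5% FCS, L-glutamine and penicillin/streptomycin were seeded at 1×10⁵ cells/mL and allowed to attach. Test compound (1% DMSO, diluted in water) was given for 24 h. Nuclei were stained with Hoechst (10 µg/ml) and imaged under UV. For flow cytometry, cells went into Hepes pH 7.4 annexin buffer with Annexin V conjugate (0.5 µg/ml) and 7-AAD, 37 °C, 15 min.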

[10] = tested on: Jurkat cells; experiment: Cell death pathway; type: cell-based, human; details: 24 h, concentrations for IC50 values
In short: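 Jurkat cells (5 ×10⁵ cells/ml) exposed to test compound for 24 h. Nuclei stained with Hoechst (10 µg/ml) and photographed under UV light. For flow cytometry, cells were held in annexin binding buffer (140 mM NaCl, 2.5 mM CaCl₂, 10 mM Hepes/NaOH, pH 7.4) with fluorescent AnnexinV (0.5 µg/ml) and 7-AAD (50ng/µl) at 37 °C for 15 min, then diluted with buffer and counted.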

[11] = tested on: MOLT-4 human leukemia cell line; details: read-out: IC50 MOLT-4; cited from earlier work

Sequence of human serum albumin (HSA) (P02768 25-609): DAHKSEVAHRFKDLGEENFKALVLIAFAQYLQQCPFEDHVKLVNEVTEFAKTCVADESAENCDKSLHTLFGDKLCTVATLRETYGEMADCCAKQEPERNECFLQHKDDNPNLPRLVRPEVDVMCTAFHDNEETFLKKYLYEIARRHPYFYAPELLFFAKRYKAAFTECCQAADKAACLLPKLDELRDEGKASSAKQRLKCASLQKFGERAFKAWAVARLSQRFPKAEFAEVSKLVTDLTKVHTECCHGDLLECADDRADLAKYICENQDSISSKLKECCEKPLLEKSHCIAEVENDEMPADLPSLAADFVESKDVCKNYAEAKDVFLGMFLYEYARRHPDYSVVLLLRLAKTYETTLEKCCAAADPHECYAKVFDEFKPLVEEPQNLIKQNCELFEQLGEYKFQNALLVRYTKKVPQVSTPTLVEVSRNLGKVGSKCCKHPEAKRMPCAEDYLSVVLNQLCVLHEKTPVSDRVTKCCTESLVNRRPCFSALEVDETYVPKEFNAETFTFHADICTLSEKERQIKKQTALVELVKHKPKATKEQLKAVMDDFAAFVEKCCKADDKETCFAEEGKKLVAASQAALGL

| Compound | effect on electrophoretic mobility of pBR322 forms [1] | toxicity to Jurkat sh-Bak cells [2] | solubility in H2O ([3]; H2O) | stable in DMSO solution (time) ([4]; DMSO) | stable in H2O (time) ([4]; H2O) | effect on CD spectrum of CT DNA / interaction with CT DNA [5] | times more cytotoxic than cisplatin [6] | solubility at concentrations required for ITC ([3]; ITC conditions, phosphate buffer) | quenching of HSA fluorescence [7] | times more cytotoxic than cisplatin [8] | cell death / growth in DU-145 cells [9] | cell death in Jurkat cells [10] | IC50 [11] |
| --- | --- | --- | --- | --- | --- | --- | --- | --- | --- | --- | --- | --- | --- |
| N.N.[Cl][Pt][Cl] [Cisplatin, reference compound] | decrease in mobility of the CCC form and an increase in mobility of the OC form | activity is totally dependent on the presence of functional Bax and Bak | – | – | – | – | – | – | – | – | – | – | – |
| O=C(N=P12CN3CN(CN(C3)C1)C2)c1ccccn1 [Compound 1, TPA=N-C(O)-2-NC5H4 (N,N-IM)] | does not cause any shift for either form | – | soluble | 14 days | 3 h | – | – | – | – | – | – | – | – |
| O=C1[N-][Au]([Cl])([Cl])[n+]2ccccc21 [Compound 5, [AuCl2(HN-C(O)-2-NC5H4)]] | – | exhibited some toxicity | – | – | – | decrease in helicity (destabilizing effect); also recorded: interacts more strongly with DNA most likely by intercalation | seven | poor solubility at the required concentrations | higher quenching | 4 times | do not induce cell death in DU-145 at 24 h | induced cell death in Jurkat cells; also recorded: induce both necrotic and apoptotic cell death | 3.1 µM |
